Our source for the ED50, LD50 and inhibition in vivo values is ChEMBL document CHEMBL1128569, “N-acyl-2-substituted-1,3-thiazolidines, a new class of non-narcotic antitussive agents: studies leading to the discovery of ethyl 2-[(2-methoxyphenoxy)methyl]-beta-oxothiazolidine-3-propanoate” (J Med Chem, 1995).

Some results are limits rather than exact numbers.

In data set [1] the test system is Cavia porcellus. The data set is described as follows: Antitussive activity by inhibition of irritant citric acid aerosol-induced coughing in guinea pig upon oral administration. Format: functional. An outline of the steps: (§1)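 Male guinea pigs (350-400 g) exposed in a box to 7.5% citric acid aerosol for 5 min, and coughs counted as the basal value. Next day, after overnight fasting, animals (6-8/dose) were gavaged with compound in water or 0.5% methyl cellulose (2 mL/kg) 1 h before re-exposure. Activity is the reduction in coughs versus the basal count. ED50 is the dose giving 50% reduction (Cochran and Snedecor).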

Data set [2] concerns Cavia porcellus. The data set is described as follows: Inhibition of irritant electrically-induced coughing in guinea pig trachea following p.o. administration. As to conditions: po. Format: functional. An outline of the steps:
(§2)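 Guinea pigs under ketamine (10 mg/kg im) and xylazine (3 mg/kg im) anaesthesia, with an electrode wrapped around the trachea about 1.5 cm above the bifurcation and an indifferent electrode on the dorsal skin. Coughs during stimulation counted as the basal value. Groups of 6-8/dose were gavaged with compound in water or 0.5% methyl cellulose (2 mL/kg). Activity is the cough reduction versus basal. ED50 is the dose giving 50% reduction.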

The nature of data set [3]: Acute toxicity was determined in mice upon peroral administration. Format: organism-based. As to conditions: mouse, in vivo, po. Put shortly:
(§3)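 Swiss mice of both sexes, groups of six, dosed by gavage at several doses up to 1000 mg/kg. Compound dissolved in water or suspended in 0.5% carboxymethyl cellulose, 10 mL/kg. Deaths recorded over 1-7 days. LD50 obtained by logit transformation.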

Data set [4] in a line: Lethality in mice following p.o. administration. Format: ADME, organism-based. Particulars: mouse, in vivo, po. Put shortly: as §3
Data set [5] deals with Cavia porcellus. The data set is described as follows: Antitussive activity was evaluated by inhibition of irritant aerosol-induced coughing by (po) administration of 30 mg/kg in guinea pig. It is filed as functional. An outline of the steps: as §1
Data set [6] has as its system Cavia porcellus. The data set can be described thus: Antitussive activity was evaluated by inhibition of irritant citric acid aerosol-induced coughing in guinea pig upon oral administration at 30 mg/kg dose. Format: functional. An outline of the steps: as §1
Data set [7] relates to Cavia porcellus. The data set is described as follows: Antitussive activity was evaluated by inhibition of irritant electrically-induced coughing in guinea pig trachea upon oral administration at 30 mg/kg. Format: functional. An outline of the steps:
as §2

For orientation: ED50 means the dose at which the effect has come halfway, by size or by number of responders. High values mean weaker potency, low ones greater potency. The compound `CCCC(=O)CC(=O)N1CCSC1COc1ccccc1OC` (centres undefined) came in with an ED50 in the data set on Cavia porcellus [1] of 42 mg/kg.
Broadly, the LD50 is the dose at which mortality reaches 50%. A lower LD50 goes with greater toxicity. Turning to `COc1ccccc1OCC1SCCN1C(=O)COC(C)=O` (centres undefined), the ED50 in the data set on Cavia porcellus [2] was determined as 25 mg/kg. This compound also displayed a median lethal dose (LD50) in data set [3] above 1000 mg/kg.
With `C=CC(=O)N1CCSC1COc1ccccc1OC` (centres undefined), the ED50 in the data set with Cavia porcellus [1] stood at 74 mg/kg. For the same compound, the LD50 in data set [3] amounted to 718 mg/kg.
Consider `OCC(O)CN1CCN(c2ccccc2)CC1` (centres undefined) [DROPROPIZINE], for which the values for the 50% effective dose (ED50) in the data set on Cavia porcellus [1] and in the data set on Cavia porcellus [2] were 144 mg/kg and 32 mg/kg, respectively.
As for `COc1ccccc1OCC1NCCS1` (centres undefined), in data set [3], the median lethal dose (LD50) was above 1000 mg/kg.
For orientation: inhibition in vivo means the relative decrease from the control value, in per cent. On to `COc1ccccc1OCC1SCCN1C(=O)CSC(=O)c1cc(OC)c(OC)c(OC)c1` (centres undefined), for which the LD50 in data set [4] was above 1000 mg/kg. This compound also registered an inhibition in vivo at 30 mg/kg in the data set with Cavia porcellus [5] below 20%.
Compound `COc1ccccc1OCC1SCCN1C(=O)CC(=O)N1CCN(C)CC1` (centres undefined) returned a 50% effective dose (ED50) in the data set with Cavia porcellus [1] of 27 mg/kg. The LD50 in data set [3] was found to be 880 mg/kg.
For the compound `O=C(O)[C@@H]1CSC(CCc2ccccc2O)N1` (some centres undefined), the ED50 in the data set with Cavia porcellus [2] is 45 mg/kg. In the data set on Cavia porcellus [6], this compound displayed an inhibition in vivo at 30 mg/kg below 20%. This compound also came in with a 50% lethal dose (LD50) in data set [3] above 1000 mg/kg.
Take `COc1ccccc1OCC1SCCN1C(=O)CC(=O)N1CCN(C(c2ccc(F)cc2)c2ccc(F)cc2)CC1` (centres undefined): the 50% effective dose (ED50) with Cavia porcellus [1] was 26 mg/kg; in the data set on Cavia porcellus [2] it was 32 mg/kg. This compound also displayed an LD50 in data set [3] above 1000 mg/kg.
The compound `Cl.O=C(O)c1ccc(OCC2SCCN2C(=O)Cn2ccnc2)cc1` (centres undefined) registered an inhibition in vivo at 30 mg/kg in the data set on Cavia porcellus [6] below 20%. Moreover, in data set [3], the LD50 is above 1000 mg/kg.
Regarding `COc1ccccc1OCC1SCCN1C(=O)C[S+](C)[O-]` (centres undefined), the ED50 with Cavia porcellus [1] was found to be 25 mg/kg; in the data set on Cavia porcellus [2] it was 10 mg/kg. Also, in data set [3], the median lethal dose (LD50) was above 1000 mg/kg.
In the data set with Cavia porcellus [2], `CSCC(=O)N1CCSC1COc1ccccc1O` (centres undefined) displayed a median effective dose (ED50) of 28 mg/kg. Moreover, the LD50 in data set [3] is above 1000 mg/kg.
Consider `COc1ccccc1OCC1SCCN1C(=O)CC(=O)O` (centres undefined), for which the 50% effect level with Cavia porcellus [1] (ED50) was put at a dose of 20 mg/kg. The inhibition in vivo at 30 mg/kg with Cavia porcellus [7] was below 20%. Also, the LD50 in data set [3] is above 1000 mg/kg.
Consider `CCOC(=O)C(C)(C)C(=O)N1CCSC1COc1ccccc1OC` (centres undefined), for which the figures for the 50% effective dose (ED50) with Cavia porcellus [1] and in the data set on Cavia porcellus [2] were 61 mg/kg and 48 mg/kg, respectively. For the same compound, the median lethal dose (LD50) in data set [3] is above 1000 mg/kg.
For the compound `CNC(=O)CC(=O)N1CCSC1COc1ccccc1OC` (centres undefined), the ED50 was 21 mg/kg in the data set with Cavia porcellus [1] and 22 mg/kg with Cavia porcellus [2]. This compound returned an LD50 in data set [3] above 1000 mg/kg.
In the data set on Cavia porcellus [2], `O=C(Cn1ccnc1)N1CCSC1COc1ccccc1O` (centres undefined) returned an ED50 of 27 mg/kg.
In the case of `CCOC(=O)CC(=O)N1CCSC1COc1ccccc1OC` (centres undefined) [MOGUISTEINE], the figures for the median effective dose (ED50) in the data set with Cavia porcellus [1] and in the data set on Cavia porcellus [2] were 21 mg/kg and 11 mg/kg, respectively. Further, the median lethal dose (LD50) in data set [3] is above 1000 mg/kg.
On to `COC(=O)c1ccc(OCC2SCCN2C(=O)Cn2ccnc2)cc1` (centres undefined), for which it took a dose of 62 mg/kg to reach the 50% effect level with Cavia porcellus [1] (ED50). In data set [3], this compound showed a median lethal dose (LD50) above 1000 mg/kg.
Taken in the same sequence, the figures for `O=C(O)CC(=O)N1CCSC1COc1ccccc1O` (centres undefined) were 25 mg/kg and 1000 mg/kg.
For the compound `COc1ccccc1OCC1N(C(=O)C[S+](C)[O-])CC[S+]1[O-]` (centres undefined), in data set [3], the median lethal dose (LD50) is above 1000 mg/kg.
Regarding `COc1ccccc1OCC1SCCN1C(=O)C(C)(C)C` (centres undefined), the 50% effective dose (ED50) in the data set with Cavia porcellus [2] came to 24 mg/kg. Besides, the LD50 in data set [3] was above 1000 mg/kg.
For `COc1ccc(OCC2SCCN2C(=O)Cn2ccnc2)cc1` (centres undefined), it took a dose of 48 mg/kg to reach the 50% effect level in the data set with Cavia porcellus [1] (ED50). In data set [3], the LD50 is above 1000 mg/kg.
Regarding `COc1ccccc1OCC1SCCN1C(=O)CSC` (centres undefined), it took a dose of 21 mg/kg to reach the 50% effect level in the data set with Cavia porcellus [2] (ED50).
Regarding `CCOC(=O)CC(=O)N1CC[S+]([O-])C1COc1ccccc1OC` (centres undefined), the values for the ED50 in the data set with Cavia porcellus [1] and in the data set with Cavia porcellus [2] were 27 mg/kg and 28 mg/kg, respectively. Further, in data set [3], the 50% lethal dose (LD50) is above 1000 mg/kg.
For the compound `COc1ccccc1OCC1SCCN1C(=O)CSC(=O)c1cccnc1` (centres undefined), the LD50 in data set [4] was above 1000 mg/kg. This compound returned an inhibition in vivo at 30 mg/kg in the data set with Cavia porcellus [5] below 20%.
Compound `CCOC(=O)CC(=O)N1CCS(=O)(=O)C1COc1ccccc1OC` (centres undefined) yielded a median effective dose (ED50) in the data set with Cavia porcellus [1] of 28 mg/kg. In addition, the inhibition in vivo at 30 mg/kg with Cavia porcellus [7] was below 20%. Moreover, in data set [3], the median lethal dose (LD50) is above 1000 mg/kg.
`CCN(CC)CCNC(=O)CC(=O)N1CCSC1COc1ccccc1OC` (centres undefined) registered an ED50 with Cavia porcellus [1] of 56 mg/kg. In the data set on Cavia porcellus [7], the inhibition in vivo at 30 mg/kg is below 20%. In data set [3], the median lethal dose (LD50) came out at 250 mg/kg.
In turn, `COc1ccccc1OCC1SCCN1C(=O)CSC(=O)CN1CCN(C)CC1` (centres undefined) gave an LD50 in data set [4] above 1000 mg/kg. Further, the inhibition in vivo at 30 mg/kg in the data set with Cavia porcellus [5] is below 20%.
On to `COc1ccccc1OCC1SCCN1C(=O)CN.Cl` (centres undefined), for which the ED50 with Cavia porcellus [1] stood at 57 mg/kg. Also, in data set [3], the median lethal dose (LD50) is 585 mg/kg.
The compound `COc1ccccc1OCC1SCCN1C(=O)/C=C/c1ccc(O)c(O)c1` (centres undefined) had an LD50 in data set [4] above 1000 mg/kg. For the same compound, the inhibition in vivo at 30 mg/kg in the data set with Cavia porcellus [5] was below 20%.
With `COc1ccccc1SCC1SCCN1C(=O)Cn1ccnc1` (centres undefined), in the data set with Cavia porcellus [6], the inhibition in vivo at 30 mg/kg is below 20%. This compound returned a 50% lethal dose (LD50) in data set [3] of 958 mg/kg.
In the data set with Cavia porcellus [1], `COc1ccccc1OCC1SCCN1C(=O)CNC(C)=O` (centres undefined) came in with a median effective dose (ED50) of 40 mg/kg. The compound further returned a median lethal dose (LD50) in data set [3] above 1000 mg/kg.
